CHO-K1 Ca antag: counter-screen for M1 antagonists: effect in parental CHO-K1 cells; 360,000 compounds, 0.6% hits; ATP-induced calcium, Fluo-8 fluorescence; inhibition, % at 3 µM;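 active = inhibition above a per-plate cutoff, the plate's mean sample inhibition plus 3 SD, cut at about 24% in these data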;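 note: 0% = DMSO plus EC80 ATP and 100% = DMSO alone without ATP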
M5 ag: CHRM5 agonism in calcium assay | P08912 | CHO-K1 hM5 cells, Fluo-8 calcium fluorescence; 0% DMSO wells, 100% maximal acetylcholine response | activation, % at 3 µM | 360,000 compounds, 0.19% hits | AID 624037;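 active = activation above the run's mean over test compounds plus 3 SD, cut at about 23% in these data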;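 note: signal is peak over basal fluorescence ratio across the kinetic read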
Target sequence (P08912 whole entry, looked up): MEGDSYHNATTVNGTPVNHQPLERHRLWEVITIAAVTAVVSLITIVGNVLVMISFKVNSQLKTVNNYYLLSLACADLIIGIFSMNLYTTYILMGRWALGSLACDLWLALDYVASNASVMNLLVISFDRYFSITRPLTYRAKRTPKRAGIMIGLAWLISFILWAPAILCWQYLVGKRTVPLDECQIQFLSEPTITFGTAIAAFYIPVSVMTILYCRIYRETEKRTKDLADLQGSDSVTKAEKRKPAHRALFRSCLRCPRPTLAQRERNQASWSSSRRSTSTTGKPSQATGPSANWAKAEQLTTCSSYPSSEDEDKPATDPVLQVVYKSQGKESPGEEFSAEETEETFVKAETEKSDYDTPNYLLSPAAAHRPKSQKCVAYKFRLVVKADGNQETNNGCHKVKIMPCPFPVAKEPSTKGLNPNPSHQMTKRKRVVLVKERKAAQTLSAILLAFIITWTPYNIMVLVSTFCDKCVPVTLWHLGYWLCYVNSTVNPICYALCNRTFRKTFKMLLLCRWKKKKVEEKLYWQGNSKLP
CHO-K1 Ca ag: M1 agonist counterscreen hit in parental CHO-K1 cells | Fluo-8 calcium fluorescence; scaled to maximal ATP response, vehicle zero | activation, % at 3 µM | 360,000 compounds, 0.48% hits; in the data active = activation above about 15%;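 note: untransfected CHO-K1 host cells lacking M1 receptor as counterscreen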
M5 antag: blocks acetylcholine activation of human M5 receptor | P08912 | CHO-hM5 cells, Fluo-8 calcium fluorescence, ACh EC80 | inhibition, % at 3 µM | 360,000 compounds, 0.59% hits;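 active = inhibition above a per-plate cutoff, the mean of that plate's test compounds plus 3 SD, cut at about 27% in these data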;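 note: 0% = acetylcholine EC80 with DMSO and 100% = DMSO without agonist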
CHRM5 PAM: CHRM5 positive allosteric modulation | activation, % at 3 µM | 360,000 compounds, 0.3% hits | CHO-K1 hM5, Fluo-8 calcium, ACh EC20 PAM; 0% = ACh EC20, 100% = ACh EC100 | P08912;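 active = activation above the run cutoff, the mean activation of all test compounds plus 3 SD, cut at about 18% in these data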
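system = human M5 receptor in CHO-K1 cells | reagent = EC20 acetylcholine as agonist stimulus | compound dosing = single-point, 3 µM nominal | incubation = Fluo-8 loading 80 min at 37 °C plus 30 min room temperature | detection = Fluo-8 calcium dye fluorescence, kinetic read | benchmarks = low control EC20 acetylcholine (0%), high control EC100 acetylcholine (100%)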
CHO-K1 Ca PAM: counter-screen for M1 PAMs: effect in parental CHO-K1 cells; ATP EC20, Fluo-8 calcium fluorescence; 0% at ATP EC20, 100% at ATP max; activation, % at 3 µM; 360,000 compounds, 0.02% hits; AID 602247;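 active = activation above the run cutoff, the mean activation of all test compounds plus 3 SD, cut at about 40% in these data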;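 note: peak over basal fluorescence ratio in a 140 s read after ATP addition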
The depositor's hits bear a star. Compounds with a hit are over-represented: about 1.7% of the library has one in this group of screens.

SMILES	CHO-K1 Ca antag	M5 ag	CHO-K1 Ca ag	M5 antag	CHRM5 PAM	CHO-K1 Ca PAM
Cc1cc(=O)n2nc(N3CCCC3C(=O)NCCCN3CCCCC3)sc2n1 (stereo unspecified)	14.1	-0.1	-0.3	13.1	19.5*	3.0
Cc1c(Br)c([N+](=O)[O-])nn1CCCC(=O)Nc1sc2c(c1C#N)CCC2	-4.5	-1.1	2.0	2.2	0.7	17.3
CC(C)CC1=NN2C(=N)/C(=C\c3coc4ccccc4c3=O)C(=O)N=C2S1	44.9*	157.6*	100.2*	48.0*	-24.6	-13.9
Cc1cccn2c(=O)c3cc(C(=O)N4CC(C)CC(C)C4)sc3nc12 (stereo unspecified)	-0.1	-1.2	-0.4	14.4	-4.7	-0.8
COc1ccc(Cn2nnnc2C(CC(C)C)N2CCC(C(N)=O)CC2)cc1 (stereo unspecified)	0.2	-2.9	0.5	-2.3	21.4*	17.9
CCOC(=O)c1ccc(NC(=O)C(CC)(CC)C(=O)OCC)cc1	25.0*	-4.0	-0.4	-4.5	2.5	-3.4
O=C(CCn1c(=O)[nH]c2ccsc2c1=O)NCCc1ccc(Cl)cc1	-5.5	-2.4	1.0	-3.5	-5.8	8.2
NC(=NCc1ccccc1)NC(=O)c1nc(Cl)c(N)nc1N	4.7	-1.1	0.3	-2.4	-3.8	-1.9
COc1cccc(C(=O)N/N=C2/SCC(=O)N2CCc2ccc(OC)c(OC)c2)c1	-14.4	1.8	0.3	-4.3	-3.3	-4.3
CCC(C)(C)c1ccc(OCCCC[n+]2cccc(C)c2)c(C(C)(C)CC)c1	9.8	-9.9	14.4	27.6*	-21.0	28.2
O=C1c2ccccc2C(=O)N1CN(C(=O)c1ccccc1)c1ccc(O)cc1	12.4	4.6	22.3*	6.7	-2.3	5.7
Cc1ccc(OCCCC(=O)Nc2ccc(S(=O)(=O)N3CCOCC3)cc2)cc1	3.6	9.1	8.1	5.6	-9.5	-7.4
Cc1ccc(C(OCC(O)CNC(C)c2ccccc2)c2ccccc2)cc1 (stereo unspecified)	-5.5	3.6	2.8	13.3	0.4	-8.0
COc1ccc(N(CC(=O)Nc2ccc(OC)cc2OC)S(=O)(=O)c2ccccc2)cc1	-19.0	-3.9	0.7	5.2	5.0	18.3
COc1ccc(C(=O)NC(=S)NNC(=O)c2ccncc2)cc1Br	-1.0	9.8	2.3	11.0	6.1	17.1
CCOc1ccc(OCCC(=O)OCC(=O)Nc2cc(S(=O)(=O)N3CCOCC3)ccc2OC)cc1	-14.8	-0.1	3.6	-1.9	10.7	13.2
O=C(O)c1ccc(OCC(O)Cn2c3ccccc3c3ccccc32)cc1 (stereo unspecified)	1.8	4.9	2.8	-0.1	7.7	-9.8
OC(CNCC1(N2CCCCC2)CCCCC1)COc1ccc(Cl)cc1Cl (stereo unspecified)	-16.5	-13.9	0.9	-8.3	25.8*	2.5
CCOC(=O)c1ccccc1NC(=O)CN(c1ccccc1C)S(C)(=O)=O	30.1*	0.4	-0.1	-4.2	4.7	-5.5
CN1CCN(CCC(=O)Nc2ccc(F)c(F)c2)CC1	-6.5	-4.5	0.6	6.2	1.7	14.0
COc1ccc(NC(=O)NC(C)c2ccccc2)cc1 (stereo unspecified)	-7.3	-6.1	0.8	-8.6	6.4	9.4
COc1ccc2[nH]cc(CCNS(=O)(=O)c3ccc(C)cc3)c2c1	2.4	4.6	26.1*	1.8	-0.3	13.5
COc1cc(C=O)ccc1OC(=O)c1cccnc1	-13.3	-2.1	0.0	29.8*	-13.8	10.4
CCOc1ccccc1N1CC(C(=O)Nc2ccccc2N2CCCC2)CC1=O (stereo unspecified)	-0.7	0.7	1.0	6.8	-4.3	3.2
Cc1ccnc(NC(=O)CCCNC(=O)c2ccc(Cl)cc2)c1	-6.5	-4.5	0.6	-9.7	12.0	27.1
SMILES	CHO-K1 Ca antag	M5 ag	CHO-K1 Ca ag	M5 antag	CHRM5 PAM	CHO-K1 Ca PAM
O=C(Nc1cc([N+](=O)[O-])ccc1Cl)C(Sc1ccccc1)c1ccccc1 (stereo unspecified)	-0.5	-3.8	0.4	5.5	-9.5	2.7
Cn1c(CC(=O)Nc2ccc(Cl)c(Cl)c2)n[nH]c1=S	2.0	3.9	0.5	-0.7	12.4	0.9
Cc1ccc(S(=O)(=O)Nc2nc(-c3ccccc3)cs2)cc1	-10.7	-1.6	0.5	-1.2	1.1	10.4
CC(C)CN(C(=O)CN(C)S(=O)(=O)c1ccc(Cl)cc1)C1CCS(=O)(=O)C1 (stereo unspecified)	-15.5	-3.4	1.2	17.7	-4.6	17.4
CCN1CCN(c2ncnc3scc(-c4ccc(C)c(C)c4)c23)CC1	-3.3	-7.9	0.1	45.9*	-18.5	-6.3
CCCCNC(=O)N1CCN(c2ccnc3cc(Cl)ccc23)CC1	4.4	4.7	16.2*	19.0	-17.4	6.5
Cn1c2ccccc2c(=O)c2c(=O)n(C3CCCCC3)c(-c3ccco3)nc21	-3.3	15.0	24.3*	6.0	-4.0	24.9
Cc1noc(C)c1CSc1ccccc1C(=O)Nc1nccs1	2.0	-5.2	-0.2	-8.2	29.9*	4.8
CN(CC(=O)Nc1ccc(C#N)cc1)Cc1ccc(Cl)cc1Cl	-2.1	-6.2	3.9	27.2*	-22.9	5.7
CCCn1cnc2c(N)c(C)c(C)cc21	-2.4	-0.7	0.0	-1.2	2.4	9.5
Cc1ccc(N2C(=O)C3CCCN3C2=S)cc1 (stereo unspecified)	-9.3	-0.6	0.8	-6.0	4.2	0.5
CCOC(=O)CC(=O)CSc1nnc2sc3ccccc3n12	-8.5	-8.8	-0.3	-14.7	34.7*	12.1
Cc1c(C(C)C)c(=O)n(-c2ccc(S(=O)(=O)NC3CCCCC3)cc2)n1C	9.4	2.2	9.9	30.3*	-13.7	0.8
CN(C)C(=O)CSc1nnc2sc3ccccc3n12	-5.7	-2.7	0.5	0.0	2.9	18.9
Cc1cc(C)nc(/N=C(\N)Nc2ccc(OCc3ccccc3)cc2)n1	89.2*	62.6*	90.7*	96.3*	-18.6	-11.8
O=C(Nc1ccccc1)c1ccc(CN2CCc3ccccc3C2)cc1	23.9*	-6.3	7.1	15.5	-1.1	-12.8
O=C(CN1CCCCCC1)NCCc1ccc(F)cc1	-7.5	-4.6	2.7	8.5	-2.3	17.8
COc1ccc(-n2nc(C(=O)NCC(=O)N3CCOCC3)c3ccccc3c2=O)c(OC)c1	-0.7	0.0	1.1	5.5	-1.5	-2.4
C=CCN1C(=NC(=O)CCCC(=O)O)SC2CS(=O)(=O)CC21 (stereo unspecified)	28.2*	-6.1	-0.4	-3.4	1.6	-6.5
COc1ccccc1-c1cc(C(F)(F)F)nc(S(=O)(=O)CCCC(=O)O)n1	-6.2	-2.8	-0.3	6.4	3.1	15.8
CCCOC1CCCN(C(=O)c2ccc(OC3CCN(Cc4ccccn4)CC3)cc2)C1 (stereo unspecified)	-1.3	-5.3	1.1	1.1	-6.9	-0.1
COC(=O)c1ccc(NC(=S)NCCc2cccc(C)c2)cc1	22.6	2.9	6.5	27.8*	-19.4	4.4

Screens (PubChem)
